Laboratory results from ChEMBL document CHEMBL1914291, “Ptilomycalin A inhibits laccase and melanization in Cryptococcus neoformans” (Bioorg Med Chem, 2011).
Active and inactive are the calls of the source. The rule behind the calls is not given here.

What was measured:
Cryptococcus neoformans [1] = experiment: Antimelanogenic activity in non-melanized Cryptococcus neoformans var. grubii assessed as inhibition of pigmentation at 0.5 ug/mL after 10 days by microtiter plate assay in presence of 1 mM catecholamine; type: functional
Summary of the method: (§1)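 Overnight non-melanized culture diluted in fresh defined minimal medium to OD about 0.010–0.020. Cells were exposed to compound from DMSO stock in microtiter wells containing 1 mM catecholamine (epinephrine, dopamine or L-dopa) and grown 10 days at 30 °C. Melanization/pigmentation was scored visually against cell-only and DMSO controls.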

Cryptococcus neoformans [2] = experiment: Antimelanogenic activity in non-melanized Cryptococcus neoformans var. grubii assessed as inhibition of pigmentation at 200 ug/mL after 10 days by microtiter plate assay in presence of 1 mM catecholamine; type: functional
Summary of the method: (§2)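 Broth assay in microtiter plates. An overnight culture of non-melanized C. neoformans var. grubii is diluted in fresh defined minimal medium to OD about 0.010–0.020. It is exposed to single sublethal concentrations (from DMSO; cells/DMSO control) in medium with 1 mM catecholamine (epinephrine, dopamine or L-dopa) at 30 °C. Pigmentation is scored visually at 10 days, with an additional check at 21 days.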

Cryptococcus neoformans [3] = experiment: Antifungal activity in Cryptococcus neoformans var. grubii assessed as clear halo diameter at 20 ug after 6 to 8 days by halo assay in presence of dopamine; type: functional; details: read-out: DIZ
Summary of the method: (§3)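 Paper-disk diffusion halo assay on lawns of C. neoformans (MAT α; var. grubii H99 serotype A, var. gattii serotype B) in defined minimal medium agar with 1 mM catecholamine (L-dopa, dopamine or epinephrine). Compounds were dissolved in DMSO and applied to 6.5 mm disks, which were dried 3 h at RT. Plates were incubated at 30 °C for 6–8 days and the clear halo diameter was measured in mm.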

Cryptococcus neoformans [4] = experiment: Antifungal activity in Cryptococcus neoformans var. grubii assessed as clear halo diameter at 20 ug after 6 to 8 days by halo assay in presence of epinephrine; type: functional; details: read-out: DIZ; summary of the method: as §3
Cryptococcus gattii [5] = experiment: Antifungal activity in Cryptococcus neoformans var. gattii assessed as clear halo diameter at 20 ug after 6 to 8 days by halo assay in presence of L-dopa; type: functional, Cryptococcus bacillisporus; details: read-out: DIZ; summary of the method: as §3
Cryptococcus gattii [6] = experiment: Antifungal activity in Cryptococcus neoformans var. gattii assessed as clear halo diameter at 20 ug after 6 to 8 days by halo assay in presence of dopamine; type: functional, Cryptococcus bacillisporus; details: read-out: DIZ; summary of the method: as §3
Cryptococcus gattii [7] = experiment: Antifungal activity in Cryptococcus neoformans var. gattii assessed as clear halo diameter at 20 ug after 6 to 8 days by halo assay in presence of epinephrine; type: functional, Cryptococcus bacillisporus; details: read-out: DIZ; summary of the method: as §3
Cryptococcus neoformans [8] = experiment: Antimelanogenic activity in non-melanized Cryptococcus neoformans var. grubii assessed as inhibition of pigmentation at 0.0625 ug/mL after 10 days by microtiter plate assay in presence of 1 mM catecholamine; type: functional; summary of the method: as §1
Cryptococcus neoformans [9] = experiment: Antifungal activity in Cryptococcus neoformans var. grubii assessed as clear halo diameter at 2 ug after 6 days by halo assay in presence of 1 mM L-dopa; type: functional; summary of the method: as §3
Cryptococcus gattii [10] = experiment: Antifungal activity in Cryptococcus neoformans var. gattii assessed as clear halo diameter at 2 ug after 6 days by halo assay in presence of 1 mM L-dopa; type: functional, Cryptococcus bacillisporus; summary of the method: as §3
Cryptococcus neoformans [11] = experiment: Antifungal activity in Cryptococcus neoformans var. grubii assessed as clear halo diameter at 20 ug after 6 to 8 days by halo assay in presence of L-dopa; type: functional; details: read-out: DIZ; summary of the method: as §3
Cryptococcus neoformans [12] = experiment: Antimelanogenic activity in Cryptococcus neoformans var. grubii assessed as halo diameter surrounded by non-melanized cells at 20 ug after 6 to 8 days by halo assay in presence of dopamine; type: functional; details: read-out: DIZ
Summary of the method: (§4)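 Paper-disk diffusion halo assay on a lawn of C. neoformans (MAT α; var. grubii H99 serotype A, var. gattii serotype B). Medium is defined minimal medium agar with 1 mM catecholamine (L-dopa, dopamine or epinephrine). Compound is delivered from DMSO stock onto 6.5 mm disks, which are dried 3 h at RT. Incubation is 30 °C for 6–8 days. The read-out is halo diameter (mm), with the halo checked for non-melanized cells.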

Cryptococcus neoformans [13] = experiment: Antimelanogenic activity in Cryptococcus neoformans var. grubii assessed as halo diameter surrounded by non-melanized cells at 20 ug after 6 to 8 days by halo assay in presence of epinephrine; type: functional; details: read-out: DIZ; summary of the method: as §4
Cryptococcus gattii [14] = experiment: Antimelanogenic activity in Cryptococcus neoformans var. gattii assessed as halo diameter surrounded by non-melanized cells at 20 ug after 6 to 8 days by halo assay in presence of L-dopa; type: functional, Cryptococcus bacillisporus; details: read-out: DIZ; summary of the method: as §4
Cryptococcus gattii [15] = experiment: Antimelanogenic activity in Cryptococcus neoformans var. gattii assessed as halo diameter surrounded by non-melanized cells at 20 ug after 6 to 8 days by halo assay in presence of dopamine; type: functional, Cryptococcus bacillisporus; details: read-out: DIZ; summary of the method: as §4
Cryptococcus gattii [16] = experiment: Antimelanogenic activity in Cryptococcus neoformans var. gattii assessed as halo diameter surrounded by non-melanized cells at 20 ug after 6 to 8 days by halo assay in presence of epinephrine; type: functional, Cryptococcus bacillisporus; details: read-out: DIZ; summary of the method: as §4
Cryptococcus neoformans [17] = experiment: Antimelanogenic activity in non-melanized Cryptococcus neoformans var. grubii assessed as inhibition of pigmentation at 0.8 ug/mL after 10 days by microtiter plate assay in presence of 1 mM catecholamine; type: functional; summary of the method: as §2
Cryptococcus neoformans [18] = experiment: Antimelanogenic activity in non-melanized Cryptococcus neoformans var. grubii assessed as inhibition of pigmentation at 0.8 ug/mL after 21 days by microtiter plate assay in presence of 1 mM catecholamine; type: functional; summary of the method: as §2
Cryptococcus neoformans [19] = experiment: Antimelanogenic activity in non-melanized Cryptococcus neoformans var. grubii assessed as onset day of melanization at 0.06 uM by drop test assay in presence of 1 mM L-dopa (reference value: 6 days); type: functional
Summary of the method: (§5)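 Drop test. C. neoformans culture at 10^7 cells/mL is dosed with compound at 0, 0.06, 0.2, 0.6 and 2 μM. It is dropped onto defined minimal medium plates with 1 mM L-dopa and incubated at 30 °C until melanization occurs. The read-out is the onset day of melanization.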

Cryptococcus neoformans [20] = experiment: Antimelanogenic activity in non-melanized Cryptococcus neoformans var. grubii assessed as onset day of melanization at 0.6 uM by drop test assay in presence of 1 mM L-dopa (reference value: 6 days); type: functional; summary of the method: as §5
Cryptococcus neoformans [21] = experiment: Antimelanogenic activity in non-melanized Cryptococcus neoformans var. grubii assessed as onset day of melanization at 2 uM by drop test assay in presence of 1 mM L-dopa (reference value: 6 days); type: functional; summary of the method: as §5
Cryptococcus neoformans [22] = experiment: Antimelanogenic activity in non-melanized Cryptococcus neoformans var. grubii assessed as delay of melanization by drop test assay in presence of 1 mM L-dopa; type: functional; summary of the method: as §5
Laccase [23] = molecular target: T1, Laccase (Trametes versicolor, UniProt O94222); experiment: Inhibition of Trametes versicolor laccase assessed as production of dopachrome using 100 uM epinephrine as substrate preincubated for 30 mins before substrate addition
T1 sequence (O94222 whole entry): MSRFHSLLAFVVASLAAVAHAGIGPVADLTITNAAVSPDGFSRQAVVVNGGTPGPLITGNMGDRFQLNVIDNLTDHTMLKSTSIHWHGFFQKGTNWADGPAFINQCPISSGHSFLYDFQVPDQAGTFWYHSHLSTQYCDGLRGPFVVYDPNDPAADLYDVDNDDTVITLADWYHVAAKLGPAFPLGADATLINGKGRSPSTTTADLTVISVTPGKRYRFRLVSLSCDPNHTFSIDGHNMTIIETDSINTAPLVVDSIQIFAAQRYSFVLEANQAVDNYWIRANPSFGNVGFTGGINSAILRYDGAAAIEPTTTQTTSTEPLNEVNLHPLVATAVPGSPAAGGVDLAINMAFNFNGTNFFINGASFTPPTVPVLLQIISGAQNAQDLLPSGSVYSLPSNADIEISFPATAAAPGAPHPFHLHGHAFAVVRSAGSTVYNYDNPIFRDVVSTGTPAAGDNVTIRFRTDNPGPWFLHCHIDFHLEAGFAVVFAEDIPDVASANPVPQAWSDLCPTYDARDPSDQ
Summary of the method: (§6)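 Cell-free assay with purified Trametes versicolor laccase. Inhibitor (0–1 mM range) is preincubated with the enzyme for 30 min before substrate is added. Substrates are epinephrine 100 μM, dopamine 200 μM or L-dopa 300 μM. Dopachrome formation is monitored colorimetrically at 480 nm. IC50 is taken from dose-response curves, mean of two experiments with SE; NaN3 is the positive control.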

[24] = Inhibition of laccase in Cryptococcus neoformans var. grubii assessed as production of dopachrome using 100 uM epinephrine as substrate preincubated for 30 mins before substrate addition
Summary of the method: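 Whole-cell laccase assay. C. neoformans var. grubii is grown in asparagine salts without glucose to raise laccase, then permeabilized with toluene-ethanol (1:4). Inhibitor (0–1 mM range) is preincubated for 30 min before adding 100 μM epinephrine. Dopachrome is read at 480 nm. IC50 is the mean of two experiments with SE; NaN3 is the positive control.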

Laccase [25] = molecular target: T1, Laccase; experiment: Inhibition of Trametes versicolor laccase assessed as production of dopachrome using 200 uM dopamine as substrate preincubated for 30 mins before substrate addition; summary of the method: as §6
Laccase [26] = molecular target: T1, Laccase; experiment: Inhibition of Trametes versicolor laccase assessed as production of dopachrome using 300 uM L-dopa as substrate preincubated for 30 mins before substrate addition; summary of the method: as §6
Cryptococcus neoformans [27] = experiment: Antimelanogenic activity in Cryptococcus neoformans var. grubii assessed as halo diameter surrounded by non-melanized cells at 10 ug after 6 days by halo assay in presence of 1 mM L-dopa; type: functional; summary of the method: as §4
Cryptococcus gattii [28] = experiment: Antimelanogenic activity in Cryptococcus neoformans var. gattii assessed as halo diameter surrounded by non-melanized cells at 10 ug after 6 days by halo assay in presence of 1 mM L-dopa; type: functional, Cryptococcus bacillisporus; summary of the method: as §4
[29] = test system: Human immunodeficiency virus; experiment: Inhibition of DNA polymerase activity of HIV reverse transcriptase at 10 uM
Cryptococcus neoformans [30] = experiment: Antimelanogenic activity in Cryptococcus neoformans var. grubii assessed as halo diameter surrounded by non-melanized cells at 20 ug after 6 to 8 days by halo assay in presence of L-dopa; type: functional; details: read-out: DIZ; summary of the method: as §4

Clc1ccc(COC(Cn2ccnc2)c2ccc(Cl)cc2Cl)c(Cl)c1 (centres undefined)
Activity (Cryptococcus neoformans [1]): inactive

O=C(O)CNCP(=O)(O)O
Activity (Cryptococcus neoformans [2]): inactive

C[C@@H]1[C@H](O)[C@@H](C)/C=C/C=C/C=C/C=C/C=C/C=C/C=C/[C@H](O[C@@H]2O[C@H](C)[C@@H](O)[C@H](N)[C@@H]2O)C[C@@H]2O[C@](O)(C[C@@H](O)C[C@@H](O)[C@H](O)CC[C@@H](O)C[C@@H](O)CC(=O)O[C@H]1C)C[C@H](O)[C@H]2C(=O)O [AMPHOTERICIN B]
zone of inhibition at 20 µg/disc (Cryptococcus neoformans [3]): 18 mm | zone of inhibition at 20 µg/disc (Cryptococcus neoformans [4]): 18 mm | zone of inhibition at 20 µg/disc (Cryptococcus gattii [5]): 17 mm | zone of inhibition at 20 µg/disc (Cryptococcus gattii [6]): 22 mm | zone of inhibition at 20 µg/disc (Cryptococcus gattii [7]): 18 mm | Activity (Cryptococcus neoformans [8]): inactive | diameter of the inhibition zone (DIZ) (Cryptococcus neoformans [9]): 15.5 mm | diameter of the inhibition zone (DIZ) (Cryptococcus gattii [10]): 10 mm | zone of inhibition at 20 µg/disc (Cryptococcus neoformans [11]): 21 mm

CC[C@H]1CCCC[C@@]2(C[C@@H]3CC[C@@H]4[C@H](C(=O)OCCCCCCCCCCCCCCCC(=O)N(CCCN)CCCCN)[C@]5(CCC[C@@H](C)O5)NC(=[N+]34)N2)O1.[Cl-] [PTILOMYCALIN A]
zone of inhibition at 20 µg/disc (Cryptococcus neoformans [12]): 15 mm | zone of inhibition at 20 µg/disc (Cryptococcus neoformans [13]): 12 mm | zone of inhibition at 20 µg/disc (Cryptococcus gattii [14]): 17 mm | zone of inhibition at 20 µg/disc (Cryptococcus gattii [15]): 18 mm | zone of inhibition at 20 µg/disc (Cryptococcus gattii [16]): 12 mm | Activity (Cryptococcus neoformans [17]): Active | Activity (Cryptococcus neoformans [18]): Active | Time (Cryptococcus neoformans [19]): 9 days | Time (Cryptococcus neoformans [20]): 20 days | Time (Cryptococcus neoformans [21]): 25 days | Activity (Cryptococcus neoformans [22]): Dose-dependent effect | IC50 (Laccase [23]): 4.7 µM | IC50 [24]: 7.3 µM | IC50 (Laccase [25]): 4.9 µM | IC50 (Laccase [26]): 5.8 µM | diameter of the inhibition zone (DIZ) (Cryptococcus neoformans [27]): 13.5 mm | diameter of the inhibition zone (DIZ) (Cryptococcus gattii [28]): 9.5 mm | inhibition [29]: 60% | zone of inhibition at 20 µg/disc (Cryptococcus neoformans [30]): 17 mm

[N-]=[N+]=[N-] [SODIUM AZIDE]
IC50 (Laccase [23]): 263 µM | IC50 [24]: 329 µM | IC50 (Laccase [25]): 257 µM | IC50 (Laccase [26]): 279 µM
